This is an account of results in article PMC11837772 (RSC Advances, 2025).

Entries after “also recorded” stand apart in the source; their conditions may differ. Like-named read-outs stand apart in the source and are kept apart here.

The subject of data set [1] is L. donovani promastigotes. Briefly: IC50 from dose-dependent anti-promastigote activity. It is filed as cell-based, Leishmania donovani. The following applies: 72 h, read-out: IC50 against L. donovani promastigotes. The method, boiled down:
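Log-phase promastigotes (26 °C, M199 with 10% heat-inactivated FBS) were exposed to graded concentrations of test compound, and viability was read by MTT. Percentage viability was calculated as treated/untreated mean × 100. IC50 was extrapolated from the % viability versus concentration plot, from triplicate experiments as mean ± SEM.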

Data set [2] has as its system L. donovani promastigotes. Nature of the data set: Cellular morphological alteration of promastigotes. The class given is cell-based, Leishmania donovani. The following applies: 48 hours, contrast microscope 40× objective. The method, boiled down: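 Exponential-phase promastigotes (grown at 26 °C in M199 with 10% heat-inactivated FBS) at 2 × 10^6 cells per mL were incubated without or with test compound or reference drug at 1 μM for 48 h. Cell shape was examined by contrast/light microscopy (40× objective) at 0 and 48 h and scored for programmed-cell-death-type morphology.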

Data set [3] addresses T1, papain (Carica papaya, UniProt P00784).
T1 sequence (P00784 134-345): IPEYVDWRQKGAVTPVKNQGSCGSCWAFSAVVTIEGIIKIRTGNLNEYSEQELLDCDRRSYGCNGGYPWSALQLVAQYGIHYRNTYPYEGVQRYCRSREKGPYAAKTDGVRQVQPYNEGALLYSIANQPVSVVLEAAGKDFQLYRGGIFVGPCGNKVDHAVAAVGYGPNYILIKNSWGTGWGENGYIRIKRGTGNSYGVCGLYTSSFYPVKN
Briefly: In vitro cysteine protease inhibition assay. It is filed as biochemical. A digest of the protocol:
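Papain was run in activation buffer of sodium acetate (pH 5.5), 8 mM DTT and 4 mM EDTA, with papain […], 10 μM Bz-Arg-AMC and inhibitor at 0–32 μM (dissolved in DMSO). AMC release was followed by fluorescence (excitation 345 nm, emission 440 nm) for 120 min. IC50 came from the straight-line fit of % residual activity versus log[inhibitor].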

In data set [4] the test system is intracellular L. donovani amastigotes. Nature of the data set: Intracellular amastigotes assay in infected macrophages. The class given is cell-based, Leishmania donovani. The following applies: for Percentage Reductions (%) in intracellular amastigotes: 72 h; for SI (selectivity index): CC50 (THP-1) / IC50 (intracellular amastigotes). A digest of the protocol: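 Macrophages (5 × 10^4 per chamber) adhered 2 h at 37 °C in 5% CO2, were washed with serum-free RPMI, then infected overnight with metacyclic L. donovani at 10:1 in complete RPMI 1640. Free promastigotes were washed off after 24 h, and test compound was added in duplicate for 72 h at 37 °C in 5% CO2. Giemsa-stained amastigotes per 100 macrophages were counted and expressed as a percentage of the untreated control mean.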

For data set [5], the system named is L. donovani promastigotes. Briefly: Primary screening against L. donovani promastigotes. The class given is cell-based. The note with it: Leishmania donovani, 48 h, read-out: % inhibition (48 h). The method, boiled down:
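Promastigotes at 2 × 10^6 cells per mL in RPMI at 26 °C were given test compound at 100 μM, with DMSO (0.2%) as solvent, an amphotericin B reference and a medium-only control. Viability was read by MTT and expressed as % inhibition.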

A short description of data set [6]: Cytotoxicity assay. It is filed as cell-based, human. The note with it: human, THP-1 human monocytic cells, pH 7.4, Log CC50, THP-1 human monocytic cells, 72 h, MTT. A digest of the protocol: (§1)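 THP-1 cells in RPMI with 10% FBS were seeded at 1 × 10^6 cells per mL and held 24 h at 37 °C in humidified CO2. Medium was then replaced with test compound or standard at 100, 50, 25, 12.5 and 6.25 μM for 72 h. Viability was read by MTT (0.5 mg mL−1, 4 h, 37 °C), with formazan dissolved in DMSO and absorbance at 570 nm.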

Data set [7] has as its system THP-1 human monocytic cells. Briefly: Cytotoxicity assay. The following applies: for Log CC50 / CC50: THP-1 human monocytic cells, 72 h, MTT; for CC50: unit printed in Table 5 only. It is filed as cell-based. The method, boiled down: as §1
The subject of data set [8] is SARS-CoV-2 3CL protease. The note with it: read-out: IC50 against SARS-CoV-2 3CL protease; cited from earlier work.
For data set [9], the system named is L. donovani. The note with it: read-out: IC50 against L. donovani; ref Ahmed H. E. Hassan and his team; cited from earlier work.
For data set [10] the following is noted: preliminary cytotoxicity assessments; ref Ahmed H. E. Hassan and his team; cited from earlier work.
Where [11] appears, read: serial dilutions starting at 25 μM, MTT.

Take `CC/C(=C\c1ccc(OCC(=O)NC(Cc2ccccc2)C(=O)N2CCOCC2)cc1)[N+](=O)[O-]` (stereo not drawn) [14a, (E)-N-(1-Morpholino-1-oxo-3-phenylpropan-2-yl)-2-(4-(2-nitrobut-1-en-1-yl)phenoxy)acetamide]: the IC50 in [1] (Leishmania donovani) turned out to be 11.9 µM; in data set [3], 9.63 ± 0.28 µM. In addition, the “morphological changes of treated promastigotes” value in data set [2] is recorded as “notable morphological alterations”. The “Percentage Reductions (%) in intracellular amastigotes” value in data set [4] (3.125 μM) came to 37.2%; in data set [4] (6.25 μM) it was 44.1%; in data set [4] (12.5 μM), 57.5%. Further, in [4], the “SI (selectivity index)” value is 3.55. For the same compound, in [5], the inhibition at 100 µM was 84.8%. For the same compound, the 50% cytotoxic concentration (CC50) at 72 h in data set [6] was 28.7 µM. Further, in data set [7] (even at a concentration of 28 μM), the “cytotoxicity to mammalian macrophages” value was “negligible cytotoxicity; also recorded: insignificant cytotoxicity”.
As for `CC/C(=C\c1ccc(OCC(=O)N[C@@H](Cc2ccccc2)C(=O)NCC(=O)OC)cc1)[N+](=O)[O-]` [14i, Methyl (E)-(2-(4-(2-nitrobut-1-en-1-yl)phenoxy)acetyl)phenylalanylglycinate], the IC50 in data set [1] (Leishmania donovani) was 5.3 µM. For the same compound, in [5], the inhibition at 100 µM was determined as 84.5%. This compound also gave a CC50 at 72 h in data set [6] of 5.15 µM.
As for `CC/C(=C\c1ccc(OCC(=O)N[C@@H](Cc2c[nH]c3ccccc23)C(=O)N[C@@H](C)C(=O)OC)cc1)[N+](=O)[O-]` [14j, Methyl (E)-(2-(4-(2-nitrobut-1-en-1-yl)phenoxy)acetyl)tryptophylalaninate], the inhibition at 100 µM in data set [5] was 65.5%.
Same read-out and setting: under `CC/C(=C\c1ccc(OCC(=O)N[C@@H](Cc2ccccc2)C(=O)N[C@@H](C)C(=O)OC)cc1)[N+](=O)[O-]` [14k, Methyl (E)-(2-(4-(2-nitrobut-1-en-1-yl)phenoxy)acetyl)phenylalanylalaninate] stands 54.8%.
As for `C[C@@H]1[C@H](O)[C@@H](C)/C=C/C=C/C=C/C=C/C=C/C=C/C=C/[C@H](O[C@@H]2O[C@H](C)[C@@H](O)[C@H](N)[C@@H]2O)C[C@@H]2O[C@](O)(C[C@@H](O)C[C@@H](O)[C@H](O)CC[C@@H](O)C[C@@H](O)CC(=O)O[C@H]1C)C[C@H](O)[C@H]2C(=O)O` [AmphoB, Amphotericin B, reference compound], in data set [1] (Leishmania donovani), the concentration for half-maximal inhibition (IC50) stood at 3.07 µM. Besides, the “Percentage Reductions (%) in intracellular amastigotes” value in data set [4] (3.125 μM) worked out at 52.3%; in [4] (6.25 μM), 63.2%; in data set [4] (12.5 μM) it was 85.5%. Also, the “SI (selectivity index)” value in data set [4] came to 3.48. The inhibition at 100 µM in data set [5] turned out to be 78.5%.
As for `O=[N+]([O-])C=Cc1ccc([N+](=O)[O-])cc1` [compound 2, 4-nitro-β-nitrostyrene], the IC50 in data set [8] was 730 nM.
On to `CCCCCCCC/C=C\CCCCCCCCCCCCOP(=O)([O-])OCC[N+](C)(C)C` [erufosine], for which the IC50 in data set [9] was 9.8 µM. Further, the cytotoxic concentration (CC50) in data set [10] is 19.4 µM.
On to “(E)-1-(2-(Morpholine-4-carbonyl)pyrrolidin-1-yl)-2-(4-(2-nitrobut-1-en-1-yl)phenoxy) ethan-1-one [14b]”, for which, in data set [1] (setting [11]), the half-inhibitory concentration (IC50) worked out at 16.8 µM. In [7], the “Log CC50” value is reported as 0.7734 and the 50% cytotoxic concentration (CC50) turned out to be 5.93 µM.
The like results for “(E)-2-(4-(2-Nitrobut-1-en-1-yl)phenoxy)-1-(2-(thiomorpholine-4-carbonyl)pyrrolidin-1-yl)ethan-1-one [14d]” were, in that order, 7.56 µM, 0.5025 and 3.18 µM.
The like results for “(E)-2-(4-(2-Nitrobut-1-en-1-yl)phenoxy)-N-(1-oxo-3-phenyl-1-thiomorpholinopropan-2-yl)acetamide [14c]” were, in that order, 7.24 µM, 0.5684 and 3.7 µM.
The like results for “Methyl (E)-(2-(1H-indol-3-yl)-2-(2-(4-(2-nitrobut-1-en-1-yl)phenoxy)acetamido)acetyl)valinate [14h]” were, in that order, 10 µM, 1.109 and 12.9 µM.
